Source: PubChem
A selection: hits, their analogues and other compounds. The true share with any hit is near 29%.
Ecoli WT expand: E. coli BW25113 growth inhibition, expanded screen | OD600 absorbance | growth inhibition, % at 100 µM | 98,000 compounds, 0.15% hits;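 active means growth inhibition above about 50% at one test dose, limit read from the data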;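 further: growth measured after 20 h incubation at 37 °C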
CYP2C19 inh: blocks human cytochrome P450 2C19; CYP2C19 Supersomes, luciferin-H EGE luminescence, 30 min; inhibition, % at 5 µM; 96,000 compounds, 21% hits;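 active means CYP2C19 inhibition above a set limit at 5 µM in the primary screen, cut at about 50% in these data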;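 further: plate controls were negative control wells for no effect and 2.5 mM tranylcypromine positive control for full effect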
Target sequence (P33261 whole entry, looked up): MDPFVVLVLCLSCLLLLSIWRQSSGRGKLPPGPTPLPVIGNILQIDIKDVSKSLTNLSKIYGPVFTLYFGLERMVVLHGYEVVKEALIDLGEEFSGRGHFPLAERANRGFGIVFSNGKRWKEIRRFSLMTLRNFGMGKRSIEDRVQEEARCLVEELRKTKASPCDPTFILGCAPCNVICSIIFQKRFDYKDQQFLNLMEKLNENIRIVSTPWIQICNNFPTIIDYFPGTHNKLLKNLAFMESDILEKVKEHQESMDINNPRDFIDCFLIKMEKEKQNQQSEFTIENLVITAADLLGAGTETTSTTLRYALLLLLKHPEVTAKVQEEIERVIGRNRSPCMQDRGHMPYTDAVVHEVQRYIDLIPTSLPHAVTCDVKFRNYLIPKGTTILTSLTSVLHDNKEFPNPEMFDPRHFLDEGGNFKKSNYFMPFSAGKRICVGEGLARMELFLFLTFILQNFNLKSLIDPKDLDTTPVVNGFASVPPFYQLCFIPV
tolC growth inh: growth inhibitors of E. coli BW25113 tolC mutant; AID 573; 65,000 compounds, 2.2% hits; OD615; growth inhibition, % at 10 µM (by protocol);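 active means growth inhibition at or above a cutoff equal to the mean over every tested compound plus 3 SD, cut at about 60% in these data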;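 further: growth measured after 20 h incubation at 37 °C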
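signal = optical density read at 615 nm | test system = E. coli ΔtolC::kan strain BW25113 | timing = 20 h compound exposure of bacteria at 37 °C | buffer or medium = LB medium plus 50 µg/mL kanamycin | compound dosing = 10 µM final, single dose | evaluation = % inhibition of E. coli growth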
CYP2C9 inhib: blocks human cytochrome P450 2C9 | P11712 | CYP2C9 Supersomes, luciferin-H conversion, luminescence | inhibition, % at 5 µM | 96,000 compounds, 20% hits | AID 777;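 active means blocking of liver enzyme CYP2C9 beyond about 50% at 5 µM, limit read from the data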
CYP2C9 activ: increases human cytochrome P450 2C9 activity | AID 1024 | 96,000 compounds, 1.4% hits | recombinant CYP2C9, luciferin-H conversion, luminescence; stronger effect = higher value; factor 1 = untreated enzyme, 0 = blocked | activation factor at 5 µM;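 active means activation factor of 2 or more for CYP2C9 at a 5 µM dose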;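 further: 0 = sulfaphenazole-blocked wells and 1 = vehicle-only wells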
CYP2C19 activ: increases human CYP2C19 enzyme activity; 96,000 tested, under 10 active; recombinant CYP2C19, luciferin-H EGE luminescence; stronger effect = higher value; 0 = fully inhibited enzyme, 1 = untreated enzyme; P33261; AID 1025; activation factor at 5 µM;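 active means activation factor of at least 2 at 5 µM in the primary screen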;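 further: 0 = wells with 2.5 mM tranylcypromine and 1 = vehicle-only wells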
* marks the source's active call; other numbers are inactive results; . = no result shown.

SMILES	Ecoli WT expand	CYP2C19 inh	tolC growth inh	CYP2C9 inhib	CYP2C9 activ	CYP2C19 activ
CCCCNC(=O)Nc1cnn(CC)c1C(N)=O	-2	-1	-27	-4	1	1
COc1ccc(OC)c(C(O)c2coc3ccc(O)c(CN4CCOCC4)c23)c1 (stereo not drawn)	3	58*	9	54*	0.5	0.4
Cn1c(NCc2ccccc2)nc2c1c(=O)n(Cc1ccc(Br)cc1)c(=O)n2C	1	89*	10	97*	0	0.1
Cc1nnc(SCC(=O)Nc2c(Cl)cccc2Cl)[nH]c1=O	9	-6	-19	62*	0.4	1.1
CCn1c(-c2cccc(Br)c2)n[nH]c1=S	8	76*	8	23	0.8	0.2
O=C(NCC(c1cccs1)N1CCOCC1)c1cc2ccccc2o1 (stereo not drawn)	4	75*	17	74*	0.3	0.3
N#CC1=C(SCc2ccccc2)NC(=O)CC1c1cccc(O)c1 (stereo not drawn)	6	78*	14	62*	0.4	0.2
Cc1nc(=O)c(-c2ccccc2)c(C)n1-c1ccc(O)cc1	1	54*	.	-2	1	0.5
CCCCNC(=O)CSc1nc2cc3c(cc2c(=O)n1CCCN(CC)CC)OCO3	-3	-6	-11	10	0.9	1.1
O=c1[nH]c2ccc(S(=O)(=O)Nc3ccc(-c4nnc5n4CCCCC5)cc3)cc2o1	5	7	-12	31	0.7	0.9
Clc1ccc(-c2nnc3sc(Cc4cccs4)nn23)cc1	.	22	16	13	0.9	0.8
CC(C)NS(=O)(=O)c1ccc(CCC(=O)NCc2cccnc2)cc1	5	8	-11	24	0.8	0.9
O=C(c1ccccc1)c1cnc(Nc2ccc(Cl)c(Cl)c2)s1	-7	10	.	12	0.9	0.9
O=C(c1ccccc1)N(c1ccccc1)C1C=CS(=O)(=O)C1 (stereo not drawn)	6	25	-9	17	0.8	0.7
CCN(CC)C(=O)N1CCN(S(=O)(=O)c2ccc(C)c(C)c2)CC1	9	98*	12	-123	2.2*	0
COC(=O)C1=C(C)N2C(=O)CSC2=NC1c1ccc2c(c1)OCO2 (stereo not drawn)	.	65*	-5	50*	0.5	0.4
Cc1ccccc1-n1c(C)nc2ccccc21	7	82*	12	54*	0.5	0.2
O=C(COc1ccc(Cl)cc1Cl)Nc1nc2n(n1)C(c1ccccc1)CC(=O)N2 (stereo not drawn)	-4	3	5	21	0.8	1
CC1CCN(C(=O)CCc2ccc(S(=O)(=O)NC(C)C)cc2)CC1	-7	53*	.	46	0.5	0.5
COc1cccc(OCCc2c(C)n[nH]c2C)c1	5	19	.	-3	1	0.8
CCc1cc(-c2n[nH]c(=S)n2N)n(C)n1	-10	5	.	7	0.9	1
CC(=O)c1cccc(NC(=O)Nc2cnn(Cc3ccc(Cl)cc3Cl)c2)c1	-19	-7	.	-3	1	1.1
CCOc1ccc(Cc2nc(N)nc(N)n2)cc1	3	.	1	.	.	.
N#Cc1cnn(-c2nc3sc4c(c3c(=O)[nH]2)CCCC4)c1N	-11	3	.	10	0.9	1
CCN(CCNC(=O)C1CCN(S(C)(=O)=O)CC1)c1ccccc1	-7	5	-6	-18	1.2	1
SMILES	Ecoli WT expand	CYP2C19 inh	tolC growth inh	CYP2C9 inhib	CYP2C9 activ	CYP2C19 activ
O=C(Nc1cccc(C(F)(F)F)c1)c1cccnc1N1CCN(c2ccccc2)CC1	-7	58*	.	49	0.5	0.4
COC(=O)C(NC(=O)c1ccc(F)cc1)(Nc1ncc(S(=O)(=O)c2ccc([N+](=O)[O-])cc2)s1)C(F)(F)F (stereo not drawn)	-4	50*	.	88*	0.1	0.5
Cc1ccc(CNC(=O)C(OC(=O)c2ccco2)C(C)C)cc1 (stereo not drawn)	3	86*	-4	61*	0.4	0.1
Cc1ccc(SCCNC(=S)Nc2cc(C)ccc2C)cc1	-14	54*	.	42	0.6	0.5
NC1=NC2(CCCCC2)n2c(nc3ccccc32)N1	4	0	-1	1	1	1
c1ccc2cc(-c3cc4ccccn4c3)ccc2c1	-1	9	.	13	0.9	0.9
